Measurements from paper PMC5830699 (ACS Omega, 2018).
Values after ≈ are worked out from the molar mass of the structure shown. Values joined by “and” are separate entries in the source; they are usually repeats but may differ in a detail not shown here. Identical values can stand only once. “Also recorded” adds a separate entry of the source. Like-named read-outs stand apart in the source and are kept apart here.

How the values were obtained:
[1] = tested on: Hydrogenivirga spp. MraY; assay type: biochemical; settings: for IC50: read-out: MraY inhibition IC50
[2] = tested on: C. difficile ATCC 43596; assay: microbe, parasite or virus in culture; assay type: cell-based, Clostridium difficile; settings: for MIC: Clostridioides difficile, ATCC43596, read-out: C. difficile ATCC 43596 MIC
[3] = target: T1, E. coli WecA (Escherichia coli, UniProt P0AC78); assay: biochemical; assay type: biochemical
T1 sequence (P0AC78 1-367): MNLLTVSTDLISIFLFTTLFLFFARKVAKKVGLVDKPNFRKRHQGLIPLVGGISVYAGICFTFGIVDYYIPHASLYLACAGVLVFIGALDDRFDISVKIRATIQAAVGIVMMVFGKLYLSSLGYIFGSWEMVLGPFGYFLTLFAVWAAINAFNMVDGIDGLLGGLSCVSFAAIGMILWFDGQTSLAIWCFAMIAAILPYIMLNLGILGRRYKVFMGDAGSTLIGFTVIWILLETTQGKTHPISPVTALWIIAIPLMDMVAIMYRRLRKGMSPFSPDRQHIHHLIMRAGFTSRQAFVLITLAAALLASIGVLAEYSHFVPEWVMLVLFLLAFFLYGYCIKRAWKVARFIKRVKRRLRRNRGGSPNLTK

[4] = tested on: Bacillus subtilis (ATCC 6051); assay: microbe, parasite or virus in culture; assay type: cell-based; settings: ATCC6051, read-out: MIC Bacillus subtilis
[5] = tested on: Clostridium perfringens (ATCC 13124); assay: microbe, parasite or virus in culture; assay type: cell-based; settings: ATCC13124, read-out: MIC Clostridium perfringens
[6] = tested on: Staphylococcus aureus; assay type: cell-based
[7] = tested on: Staphylococcus pneumoniae; assay type: cell-based
[8] = target: T2, M. smegmatis WecA (Mycolicibacterium smegmatis, UniProt A0R211); assay: WecA inhibition assay; assay type: biochemical
T2 sequence (A0R211 1-406): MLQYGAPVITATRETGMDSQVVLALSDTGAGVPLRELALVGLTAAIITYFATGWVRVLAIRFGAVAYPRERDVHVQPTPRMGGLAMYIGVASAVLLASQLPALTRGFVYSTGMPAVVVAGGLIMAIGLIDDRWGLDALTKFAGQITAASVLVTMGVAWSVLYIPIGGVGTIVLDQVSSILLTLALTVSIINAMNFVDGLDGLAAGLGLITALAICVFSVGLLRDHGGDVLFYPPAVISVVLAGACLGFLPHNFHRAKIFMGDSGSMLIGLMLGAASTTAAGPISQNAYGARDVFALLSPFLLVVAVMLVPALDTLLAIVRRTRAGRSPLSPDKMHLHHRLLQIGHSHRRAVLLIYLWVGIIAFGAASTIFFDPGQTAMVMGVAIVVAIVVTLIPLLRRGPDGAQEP

[9] = tested on: Vero cells; assay: Vero cell cytotoxicity; assay type: cell-based, African green monkey
In short: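 Vero cells (ATCC CCL-81) grown in flasks, then seeded into 96-well plates in Eagle's minimum essential medium with 10% FBS and penicillin–streptomycin. Test compound stock was 1 mg per 100 μL in PEG 300–water (1/1). Serial dilutions spanning 0.78–200 μg/mL were added, with known-toxicity control compounds on every plate. After incubation, cytotoxicity was read by MTT.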

[10] = tested on: all Gram-negative bacteria tested; assay type: cell-based
[11] = tested on: Lactobacillus spp.; assay type: cell-based
[12] = tested on: sheep blood; assay: Hemolysis assay; assay type: cell-based; settings: for IC50: read-out: hemolysis IC50, sheep blood
[13] = tested on: C. difficile (ATCC 43596) spores; assay: C. difficile spore viability / outgrowth assay; assay type: cell-based, Clostridium difficile; settings: 24 h treatment, taurocholate agar
[14] = Water solubility; assay type: physicochemical
[15] = tested on: C. difficile spore outgrowth; settings: high concentrations; cited from earlier work
[16] = tested on: vegetative C. difficile; settings: cited from earlier work
[17] = target: T3, M. jannaschii AglH (Methanocaldococcus jannaschii, UniProt Q58513); assay: AglH counterselection assay; assay type: biochemical; settings: read-out: AglH inhibition IC50, M. jannaschii AglH
T3 sequence (Q58513 1-301): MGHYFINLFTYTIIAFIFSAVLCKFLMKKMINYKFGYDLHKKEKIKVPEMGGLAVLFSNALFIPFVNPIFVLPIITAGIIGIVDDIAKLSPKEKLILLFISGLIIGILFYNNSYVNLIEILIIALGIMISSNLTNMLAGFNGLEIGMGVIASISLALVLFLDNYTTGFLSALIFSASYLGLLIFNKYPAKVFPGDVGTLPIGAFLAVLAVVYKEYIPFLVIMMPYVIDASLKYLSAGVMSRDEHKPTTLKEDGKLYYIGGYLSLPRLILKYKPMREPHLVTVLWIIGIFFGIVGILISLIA

## CN(CCCN)[C@H](C(=O)O)[C@@H](O[C@@H]1O[C@H](CN)[C@@H](O)[C@H]1O)[C@H]1O[C@@H](n2ccc(=O)[nH]c2=O)C(O)C1O (stereo partly drawn) [compound 5, FR-900493-5′R,6′S-Diastereomer]
[1]
  IC50: > 100 µM
[2]
  MIC: > 25 µg/mL

## CN(CCCN)[C@@H](C(=O)O)[C@@H](O[C@@H]1O[C@H](CN)[C@@H](O)[C@H]1O)[C@H]1O[C@@H](n2ccc(=O)[nH]c2=O)C(O)C1O (stereo partly drawn) [compound 6, FR-900493-5′R, 6′R-Diastereomer]
[1]
  IC50: > 100 µM
[2]
  MIC: > 25 µg/mL

## CN(CCCN)[C@H](C(N)=O)[C@H](O[C@@H]1O[C@H](CN)[C@@H](O)[C@H]1O)[C@H]1O[C@@H](n2ccc(=O)[nH]c2=O)C(O)C1O (some centres unmarked) [compound 7, FR-900493-Amide]
[3]
  WecA inhibitory activity (in words): equal to that of 1
[1]
  MraY inhibitory activity (in words): equal to that of 1
  IC50: 25 ± 9.67 µM
[2]
  MIC: > 25 µg/mL

## NCCCN[C@H](C(N)=O)[C@H](O[C@@H]1O[C@H](CN)[C@@H](O)[C@H]1O)[C@H]1O[C@@H](n2ccc(=O)[nH]c2=O)C(O)C1O (some centres unmarked) [compound 8, De N-Methyl FR-900493]
[3]
  IC50: > 100 µM
  WecA inhibitory activity (in words): completely lost
[1]
  MraY inhibitory activity (in words): completely lost
  IC50: > 100 µM
[2]
  MIC: > 25 µg/mL

## NC[C@H]1O[C@@H](O[C@@H]([C@H](NCCCC(=O)NCc2ccc(N3CCC(Oc4ccc(OC(F)(F)F)cc4)CC3)cc2)C(N)=O)[C@H]2O[C@@H](n3ccc(=O)[nH]c3=O)C(O)C2O)[C@H](O)[C@@H]1O (some centres unmarked) [compound 11]
[4]
  MIC: 1.6 µg/mL (≈ 1.81 µM)
[5]
  MIC: 3.1 µg/mL (≈ 3.52 µM)
[6]
  growth inhibition of Staphylococcus aureus: > 25.0 µg/mL
[7]
  growth inhibition of Staphylococcus pneumoniae: > 25.0 µg/mL
[8]
  IC50: 0.25 µM
[9]; Chlorocebus sabaeus, Vero, read-out: Vero cells IC50, cytotoxicity, MTT
  IC50: 65 ± 4.65 µM
[9]; less cytotoxic than 10
  cytotoxicity against Vero cells of 11 relative to 10: approximately 8 times
[10]
  growth inhibition of all Gram-negative bacteria tested: > 25.0 µg/mL
[11]
  growth inhibition of Lactobacillus spp.: > 25.0 µg/mL
[12]; at 100 μM concentration
  induction of hemolysis (in words): does not induce hemolysis
[12]; listed as UT-17460 (11)
  IC50: 206 ± 4.33 µM
[2]
  C. difficile ATCC 43596 MIC: 3.25 ± 4.40 µg/mL
  anti-C. difficile activity in library screen: displayed anti-C. difficile activity
  MIC: 3.25 µg/mL (≈ 3.69 µM)
[13]; 2× MIC
  outgrowth of C. difficile spores (in words): prevented the outgrowth; also recorded: inhibited the outgrowth
[14]; greater than 10
  water solubility of 11 relative to 10: 200 times
[14]; water
  solubility: 22 mg/mL (≈ 24900 µM)

## CN(CCCC(=O)NCc1ccc(N2CCC(Oc3ccc(OC(F)(F)F)cc3)CC2)cc1)[C@H](C(N)=O)[C@H](O[C@@H]1O[C@H](CN)[C@@H](O)[C@H]1O)[C@H]1O[C@@H](n2ccc(=O)[nH]c2=O)C(O)C1O (some centres unmarked) [compound 12]
[1]
  MraY inhibitory activity relative to FR-900493 (1): > 3 fold
[2]
  anti-C. difficile activity in library screen: displayed anti-C. difficile activity
  MIC: 50 ± 5.81 µg/mL (≈ 55.8 µM)

## CCc1c(Cl)c(O)c(Cl)c(O)c1C(=O)O[C@H]1[C@H](O)[C@H](OC)[C@H](OC/C2=C\C=C\C[C@H](O)/C(C)=C/[C@H](CC)[C@@H](O[C@@H]3OC(C)(C)[C@@H](OC(=O)C(C)C)[C@H](O)[C@@H]3O)/C(C)=C/C(C)=C/C[C@@H]([C@@H](C)O)OC2=O)O[C@@H]1C [fidaxomicin]
[15]
  concentration inhibiting C. difficile spore outgrowth: 4.0 to 14 µg/mL
[16]
  MIC90: 0.5 µg/mL (≈ 0.473 µM)

## CC(=O)NC[C@H]1CN(c2ccc(N3CCOCC3)c(F)c2)C(=O)O1 [linezolid]
[13]; 5× MIC
  outgrowth of C. difficile spores (in words): did not inhibit the spore outgrowth

## Cc1ncc([N+](=O)[O-])n1CCO [metronidazole]
[13]; 5× MIC
  outgrowth of C. difficile spores (in words): did not inhibit the spore outgrowth

## CN[C@H](CC(C)C)C(=O)N[C@H]1C(=O)N[C@@H](CC(N)=O)C(=O)N[C@H]2C(=O)N[C@H]3C(=O)N[C@H](C(=O)N[C@H](C(=O)O)c4cc(O)cc(O)c4-c4cc3ccc4O)[C@H](O)c3ccc(c(Cl)c3)Oc3cc2cc(c3O[C@@H]2O[C@H](CO)[C@@H](O)[C@H](O)[C@H]2O[C@H]2C[C@](C)(N)[C@H](O)[C@H](C)O2)Oc2ccc(cc2Cl)[C@H]1O [vancomycin, reference compound]
[3]
  IC50: > 50 µM
[1]
  IC50: > 50 µM
[2]
  MIC: 2.5 µg/mL (≈ 1.73 µM)
[13]; 5× MIC
  outgrowth of C. difficile spores (in words): did not inhibit the spore outgrowth

## tunicamycin [reference compound]
[17]
  IC50: 13.3 ± 8.1 µM
[12]
  IC50: 15 ± 7.83 µM
[2]
  C. difficile ATCC 43596 MIC: >25.0 µg/mL and >50.0 µg/mL
